MMP-13 inhibitor: human MMP13 inhibitors, primary screen, biochemical, FRET peptide cleavage; MMP-13 fTHP FRET cleavage, Mca fluorescence; 65,000 tested, 0.07% active; AID 570, 2006; inhibition, % at 4 µM; Collagenase 3 (Homo sapiens), P45452;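 active means inhibition above the mean of compound-free control plate wells plus 3 SD, cut at about 14% in these data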
tolC growth inh: growth inhibitors of E. coli tolC mutant, primary screen, strain BW25113 ΔtolC::kan, 384-well | OD615 | growth inhibition, % at 10 µM (by protocol) | 65,000 tested, 2.2% active;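 active means growth inhibition at or above a cutoff equal to the mean over every tested compound plus 3 SD, cut at about 60% in these data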;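 further: growth measured after 20 h incubation at 37 °C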
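Test system: E. coli BW25113 ΔtolC::kan bacteria | Medium: Kanamycin-containing LB broth (50 µg/mL) | Dosing: One dose of 10 µM final | Times: 20 h incubation with compound, 37 °C | Detection: Optical density read at 615 nm | Read-out basis: Percent growth inhibition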
HePTP inhibitor: inhibitors of human HePTP phosphatase, primary screen, biochemical, absorbance, leukemia target. Tyrosine-protein phosphatase non-receptor type 7 (Homo sapiens), P35236. recombinant HePTP phosphatase activity, OD absorbance. inhibition, % at 20 µM. 110,000 tested, 0.64% active; in the data active means inhibition above about 50%
E coli WT exp: growth inhibitors of wild-type E. coli, primary screen, strain BW25113, expanded library, OD600 | OD600 absorbance | growth inhibition, % at 100 µM | 98,000 tested, 0.15% active | AID 710, 2007;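 active means growth inhibition above about 50% at one test dose, limit read from the data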;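 further: growth measured after 20 h incubation at 37 °C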
AP ELISA ortho: alternative complement pathway inhibitors, primary screen, biochemical, ELISA, human serum, orthogonally pooled compounds. LPS-coated ELISA, C3 deposition; tested in compound mixtures. inhibition, % at 5 µM. 62,000 tested, 0.08% active. AID 1235, 2008;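 active means inhibition above 30% in each of the two pooled mixtures holding the compound, so the lower value exceeds 30%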
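Test system: human serum complement alternative pathway, C3 deposition onto LPS / Medium: Mg2+-EGTA GVB++ buffer containing human serum at 1:15 dilution / Probe or stimulus: Plate-bound LPS / Times: 1 h at 37 °C / Signal: ELISA with HRP anti-human C3 antibody, TMB substrate, absorbance 450 nm / Measure: percent inhibition / Repeats: two pool placements per compound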
E coli RNAP: E. coli RNAP inhibitors, biochemical; DNA-directed RNA polymerase subunit beta (Escherichia coli (strain K12)), P0A8V2; E. coli RNA polymerase, fluorescence transcription assay; inhibition, %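 (tested at 10 µM)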; 62,000 tested, 0.2% active; AID 559, 2006; in the data active means inhibition above about 20%
A number is an active result; - = inactive; . = not tested or not shown. Only a selection was taken, and hits are over-represented in it overall.

SMILES | MMP-13 inhibitor | tolC growth inh | HePTP inhibitor | E coli WT exp | AP ELISA ortho | E coli RNAP
CCOC(=O)c1c(-c2ccccc2)nnn1-c1nc(OCC)nc(N2CCCCC2)n1 | - | 75 | - | - | - | -
Cc1ccc(Cl)cc1N1CCN(C(=O)COc2ccc(S(=O)(=O)NC(C)C)cc2)CC1 | - | 63 | - | - | - | -
O=S(=O)(NCCSc1ccc(Cl)cc1)c1ccc2c(c1)OCCO2 | - | 100 | - | - | - | -
O=[N+]([O-])c1ccccc1NCCNS(=O)(=O)c1ccccc1 | . | . | - | . | . | .
C=CCc1cccc2cc(C(=O)Nc3ccc(OCC)cc3)c(=O)oc12 | . | . | - | . | . | .
O=[N+]([O-])c1ccc(N=Cc2cc(I)cc(I)c2O)c(O)c1 | . | . | 76 | . | . | .
CCCOC(=O)c1ccc(Oc2c(-c3ccc(OC)cc3O)n[nH]c2C)cc1 | - | - | - | - | - | -
CC(C)Cn1c(=O)c(C(=O)Nc2ccncc2)c(O)c2ccccc21 | - | 96 | - | . | - | .
O=C1NC(=O)N(c2ccc(Br)cc2)C(=O)/C1=C/c1ccco1 | . | . | 104 | . | . | .
COc1ccc(-n2c(C)nc3c(cnn3-c3ccc(Cl)cc3)c2=O)cc1 | - | 75 | - | - | - | -
CCC(Oc1ccccc1)C(=O)Nc1nnc(C(F)(F)F)s1 (stereo unspecified) | - | 87 | - | - | - | -
COc1cc(-c2ccc(NC(=O)c3ccc(F)cc3)c(OC)c2)ccc1NC(=O)c1ccc(F)cc1 | . | . | - | . | . | .
Cc1ccccc1S(=O)(=O)Cc1ccc(C(=O)N2CCN(c3cccc(C)c3C)CC2)o1 | - | 69 | - | - | - | -
CCc1nc2sc3ccccc3c(=O)c2c(=O)n1Cc1ccco1 | - | 90.8 | . | - | - | -
C=CCc1cccc2cc(C(=O)Nc3cccc(C(=O)O)c3)c(=O)oc12 | . | . | 90 | . | . | .
CCC(=O)Nc1c(C#N)c2nc3ccccc3nc2n1-c1ccc(C)cc1 | - | - | . | . | - | -
CCOC(=O)N1CCN(c2nc3ccccc3nc2C(C#N)S(=O)(=O)c2ccc(C)cc2)CC1 (stereo unspecified) | - | 77 | - | - | - | -
O=C1C(Cl)=CC(=NSc2nc3ccccc3s2)C=C1Cl | . | . | 68 | . | . | .
O=C(N/N=C\c1ccc([N+](=O)[O-])o1)c1nc(-c2ccccc2)cc(-c2ccccc2)n1 | . | . | 50.8 | . | . | .
COc1cc(N/N=C/c2ccncc2)ncn1 | . | . | - | . | . | .
CCn1nnc(NC(=O)CSc2ccc(Cl)cc2)n1 | - | - | - | - | - | -
O=C1/C(=C/c2c(Cl)cccc2Cl)SC(=S)N1CCc1ccccc1 | . | . | - | . | . | .
COc1ccc(NC(=O)N2c3ccccc3CC2C)cc1OC (stereo unspecified) | - | - | - | - | - | -
Cc1cccc(C(C)C)c1NC(=O)C1COc2ccccc2O1 (stereo unspecified) | . | . | - | . | . | .
Cc1cc(=O)[nH]c(SCC(=O)O)c1C#N | . | . | . | - | . | .
SMILES | MMP-13 inhibitor | tolC growth inh | HePTP inhibitor | E coli WT exp | AP ELISA ortho | E coli RNAP
Cc1ccc(N2C(=O)C3C4C=CC(C)(O4)C3C2=O)cc1Br (stereo unspecified) | . | . | - | . | . | .
COC(=O)c1ccc(NC(=O)C2C3C=CC(C4CC34)C2C(=O)O)cc1 (stereo unspecified) | . | . | - | . | . | .
COc1cc2c3c(c1)C1(C(=O)N3C(C)(C)C=C2C)C(C#N)=C(N)Oc2cc(O)ccc21 (stereo unspecified) | - | 65 | - | - | - | -
O=c1c2c(nc3cc(-c4cccs4)[nH]n13)CCS2 | . | . | - | . | . | .
COc1ccccc1/C=C1\C(=O)NC(=O)N(c2ccc(Br)cc2)C1=O | . | . | - | . | . | .
C=CCc1cccc2cc(C(=O)Nc3ccc(Cl)c(Cl)c3)c(=O)oc12 | . | . | - | . | . | .
C=CCn1c(SCC(=O)Nc2ccc3c(c2)CCC3)nnc1-c1cccs1 | - | 76.6 | - | - | - | -
O=C(Cn1cnc([N+](=O)[O-])n1)NCc1ccccc1 | . | . | . | - | . | .
CN(C)/C=C/C=C/C(=O)c1ccc(/C=C/C=C/N(C)C)o1 | . | . | 103 | . | . | .
Cc1cc(N2CCN(c3ccccc3)CC2)nc(-c2ccc(Br)cc2)n1 | . | . | - | . | . | .
COc1ccccc1N(CC(=O)NC(C)(C)C)S(=O)(=O)c1ccccc1 | . | . | 105.9 | . | . | .
O=[N+]([O-])c1cccc2c1NC(c1ccc(Cl)cc1)C1CC=CC21 (stereo unspecified) | . | . | 104 | . | . | .
CC1CCCC(C)N1C(=O)CN1C(=O)C(C)(C)Oc2ccc(C(=O)NC3CCCCC3)cc21 (stereo unspecified) | - | 84 | - | - | - | -
CN(C(=O)c1ccncc1)C1CC(C)(C)N(O)C(C)(C)C1 | - | - | - | - | - | 21
O=C(NCc1cccs1)c1nn2c(C(F)(F)F)cc(-c3ccco3)nc2c1Cl | . | . | - | . | . | .
COc1cc(/C=N/N=C2\NC(=O)C(CC(=O)O)S2)cc(OC)c1OC (stereo unspecified) | . | . | - | . | . | .
COc1ccc(C2(O)CC3CCC(C2)N3c2cc(C)nc(-c3ccccc3)n2)cc1 (stereo unspecified) | - | 87 | - | - | - | -
CCn1c(=O)c2cc(C(=O)N3CCN(C(=O)c4ccco4)CC3)sc2c2ccccc21 | - | 97.5 | - | . | - | -
Cc1cc(NC2CCCCC2)nc(-c2ccccc2O)n1 | . | . | . | - | . | .
CCCOC(=O)c1ccc(NC(=O)CC(C)C)cc1 | . | . | - | . | . | .
C=CCn1c(SCC(=O)O)nnc1-c1cccs1 | . | . | . | - | . | .
CCOc1ccccc1C(=O)NC(C(=O)OCC(=O)Nc1nnc(-c2ccccc2)o1)C(C)C (stereo unspecified) | - | 87 | - | - | - | -
Ic1ccc(OCCCCN2CCCC2)cc1 | . | . | - | . | . | .
O=C(Nc1ccncc1)C1(c2ccccc2)CCCC1 | - | - | - | - | 39 | -
COC(=O)C1=C(C)N(c2ccc(Cl)cc2)/C(=C\c2ccc(OCC(=O)Nc3ccccc3OC)cc2)C1=O | . | . | - | . | . | .
SMILES | MMP-13 inhibitor | tolC growth inh | HePTP inhibitor | E coli WT exp | AP ELISA ortho | E coli RNAP
Cn1c(/C=C/c2ccc([N+](=O)[O-])o2)nc2ccccc2c1=O | . | . | . | 65.0 | . | .
O=C(O)c1cccc2c1NC(c1ccc([N+](=O)[O-])cc1)C1CC=CC21 (stereo unspecified) | . | . | 103 | . | . | .
C=CCOc1ccc2c(C)cc(=O)oc2c1I | . | . | 104 | . | . | .
CCOc1cc(/C=C2\N=C(c3ccccc3)OC2=O)ccc1OCc1c(C)no[n+]1[O-] | . | . | 66 | . | . | .
O=C(O)c1cccc2c1NC(c1ccc(Cl)cc1)C1CC=CC21 (stereo unspecified) | . | . | 104 | . | . | .
O=C(Nc1cnn(Cc2ccc(Cl)cc2Cl)c1)c1cc(-c2cccs2)on1 | - | - | - | - | - | -
CCC(Sc1nnnn1-c1ccccc1)C(=O)Nc1nc2ccccc2s1 (stereo unspecified) | - | 74 | - | - | - | -
COc1cc(-c2noc(/C=C/c3ccccc3)n2)cc(OC)c1OC | . | . | - | . | . | .
O=C(CN1C(=O)c2ccccc2C1=O)Nc1cc(Cl)ccc1C(=O)O | . | . | - | . | . | .
Cc1cccc(OCCCCc2c(C)n[nH]c2C)c1C | - | 100 | - | - | - | -

Screening data (PubChem BioAssay)
